# Tested on: HEK-293T
# Test: Multiplex assay against HEK293T
# Format: toxicity, cell-based
# Conditions: human
# In short: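 Tubulin, mitochondrial-mass and membrane-permeability phenotypes are per cents of healthy-nucleus cells. Cells were gated by CellPathfinder machine learning into Hoechst high-intensity objects or normal cells, normal cells into healthy, pyknosed or fragmented nuclei, and pyknosed cells into mitotic or apoptotic. Before that, live cells stained at seeding with Hoechst33342, BioTracker Green Microtubule Cytoskeleton Dye, MitoTracker Red and Annexin V Alexa Fluor 680 were imaged on a CQ1 microscope at 37°C and 5% CO2 after compound addition.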
# [1] = 12 h, 1 µM, compound concentration 1 uM, replicate 1
# [2] = 12 h, 1 µM, compound concentration 1 uM, replicate 2
# [3] = 12 h, 10 µM, compound concentration 10 uM, replicate 1
# [4] = 12 h, 10 µM, compound concentration 10 uM, replicate 2
# [5] = 24 h, 1 µM, compound concentration 1 uM, replicate 1
# [6] = 24 h, 1 µM, compound concentration 1 uM, replicate 2
# [7] = 24 h, 10 µM, compound concentration 10 uM, replicate 1
# [8] = 24 h, 10 µM, compound concentration 10 uM, replicate 2
# [9] = 48 h, 1 µM, compound concentration 1 uM, replicate 1
# [10] = 48 h, 1 µM, compound concentration 1 uM, replicate 2
# [11] = 48 h, 10 µM, compound concentration 10 uM, replicate 1
# [12] = 48 h, 10 µM, compound concentration 10 uM, replicate 2
smiles,measurement,setting,value
N[C@@]1(C(=O)O)CO[C@H]2[C@H](C(=O)O)[C@H]21 [LY-379268],Population Apoptotic (%),[1],40%
same,Population Fragmented Nuclei (%),[1],6%
same,Population Healthy Nuclei (%),[1],81%
same,Population Hoechst High Intensity Objects (%),[1],5%
same,Population Membrane Permeable-Phenotype (%),[1],0%
same,Population Mitochondria Different-Phenotype (%),[1],38%
same,Population Mitotic Cells (%),[1],60%
same,Population Normal (%),[1],94%
same,Population Pyknosed Nuclei (%),[1],12%
same,Population Tubulin-Different-Phenotype (%),[1],26%
same,Total Cell Count,[1],396
same,Population Apoptotic (%),[2],42%
same,Population Healthy Nuclei (%),[2],80%
same,Population Hoechst High Intensity Objects (%),[2],10%
same,Population Membrane Permeable-Phenotype (%),[2],1%
same,Population Mitochondria Different-Phenotype (%),[2],57%
same,Population Mitotic Cells (%),[2],57%
same,Population Normal (%),[2],89%
same,Population Tubulin-Different-Phenotype (%),[2],18%
same,Total Cell Count,[2],411
same,Population Apoptotic (%),[3],27%
same,Population Fragmented Nuclei (%),[3],10%
same,Population Healthy Nuclei (%),[3],78%
same,Population Hoechst High Intensity Objects (%),[3],8%
same,Population Membrane Permeable-Phenotype (%),[3],0%
same,Population Mitochondria Different-Phenotype (%),[3],33%
same,Population Mitotic Cells (%),[3],72%
same,Population Normal (%),[3],91%
same,Population Pyknosed Nuclei (%),[3],10%
same,Population Tubulin-Different-Phenotype (%),[3],31%
same,Total Cell Count,[3],437
same,Population Apoptotic (%),[4],52%
same,Population Fragmented Nuclei (%),[4],8%
same,Population Healthy Nuclei (%),[4],79%
same,Population Hoechst High Intensity Objects (%),[4],7%
same,Population Mitochondria Different-Phenotype (%),[4],51%
same,Population Mitotic Cells (%),[4],47%
same,Population Normal (%),[4],92%
same,Population Pyknosed Nuclei (%),[4],12%
same,Population Tubulin-Different-Phenotype (%),[4],18%
same,Total Cell Count,[4],380
same,Population Apoptotic (%),[5],30%
same,Population Fragmented Nuclei (%),[5],8%
same,Population Healthy Nuclei (%),[5],79%
same,Population Hoechst High Intensity Objects (%),[5],2%
same,Population Membrane Permeable-Phenotype (%),[5],0%
same,Population Mitochondria Different-Phenotype (%),[5],21%
same,Population Mitotic Cells (%),[5],70%
same,Population Normal (%),[5],97%
same,Population Pyknosed Nuclei (%),[5],11%
same,Population Tubulin-Different-Phenotype (%),[5],20%
same,Total Cell Count,[5],517
same,Population Apoptotic (%),[6],29%
same,Population Fragmented Nuclei (%),[6],7%
same,Population Healthy Nuclei (%),[6],83%
same,Population Hoechst High Intensity Objects (%),[6],7%
same,Population Mitochondria Different-Phenotype (%),[6],31%
same,Population Normal (%),[6],92%
same,Population Pyknosed Nuclei (%),[6],9%
same,Population Tubulin-Different-Phenotype (%),[6],13%
same,Total Cell Count,[6],481
same,Population Apoptotic (%),[7],36%
same,Population Fragmented Nuclei (%),[7],10%
same,Population Healthy Nuclei (%),[7],79%
same,Population Hoechst High Intensity Objects (%),[7],6%
same,Population Membrane Permeable-Phenotype (%),[7],0%
same,Population Mitochondria Different-Phenotype (%),[7],24%
same,Population Mitotic Cells (%),[7],63%
same,Population Normal (%),[7],93%
same,Population Pyknosed Nuclei (%),[7],9%
same,Population Tubulin-Different-Phenotype (%),[7],15%
same,Total Cell Count,[7],551
same,Population Apoptotic (%),[8],43%
same,Population Fragmented Nuclei (%),[8],8%
same,Population Healthy Nuclei (%),[8],82%
same,Population Hoechst High Intensity Objects (%),[8],8%
same,Population Mitochondria Different-Phenotype (%),[8],39%
same,Population Mitotic Cells (%),[8],56%
same,Population Normal (%),[8],91%
same,Total Cell Count,[8],470
same,Population Apoptotic (%),[9],26%
same,Population Fragmented Nuclei (%),[9],13%
same,Population Healthy Nuclei (%),[9],79%
same,Population Hoechst High Intensity Objects (%),[9],3%
same,Population Membrane Permeable-Phenotype (%),[9],1%
same,Population Mitochondria Different-Phenotype (%),[9],15%
same,Population Mitotic Cells (%),[9],73%
same,Population Normal (%),[9],97%
same,Population Pyknosed Nuclei (%),[9],6%
same,Population Tubulin-Different-Phenotype (%),[9],9%
same,Total Cell Count,[9],866
same,Population Apoptotic (%),[10],33%
same,Population Fragmented Nuclei (%),[10],10%
same,Population Healthy Nuclei (%),[10],81%
same,Population Hoechst High Intensity Objects (%),[10],7%
same,Population Membrane Permeable-Phenotype (%),[10],0%
same,Population Mitochondria Different-Phenotype (%),[10],22%
same,Population Mitotic Cells (%),[10],66%
same,Population Normal (%),[10],92%
same,Population Pyknosed Nuclei (%),[10],7%
same,Population Tubulin-Different-Phenotype (%),[10],14%
same,Total Cell Count,[10],611
same,Population Apoptotic (%),[11],24%
same,Population Fragmented Nuclei (%),[11],16%
same,Population Healthy Nuclei (%),[11],75%
same,Population Hoechst High Intensity Objects (%),[11],4%
same,Population Membrane Permeable-Phenotype (%),[11],1%
same,Population Mitochondria Different-Phenotype (%),[11],18%
same,Population Mitotic Cells (%),[11],75%
same,Population Normal (%),[11],95%
same,Population Pyknosed Nuclei (%),[11],7%
same,Population Tubulin-Different-Phenotype (%),[11],10%
same,Total Cell Count,[11],781
same,Population Apoptotic (%),[12],25%
same,Population Fragmented Nuclei (%),[12],11%
same,Population Healthy Nuclei (%),[12],80%
same,Population Membrane Permeable-Phenotype (%),[12],0%
same,Population Mitochondria Different-Phenotype (%),[12],19%
same,Population Tubulin-Different-Phenotype (%),[12],9%
same,Total Cell Count,[12],689
